Source: PubChem
Scp1 inh: blocks human Scp-1 phosphatase activity | Q9GZU7 | Recombinant Scp1, phosphopeptide, malachite green phosphate absorbance | inhibition, % at 20 µM | 340,000 compounds, 0.88% hits | AID 493091;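 active = inhibition above about 50% at 20 µM, limit read from the data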
Target sequence (Q9GZU7 76-261 limits assumed): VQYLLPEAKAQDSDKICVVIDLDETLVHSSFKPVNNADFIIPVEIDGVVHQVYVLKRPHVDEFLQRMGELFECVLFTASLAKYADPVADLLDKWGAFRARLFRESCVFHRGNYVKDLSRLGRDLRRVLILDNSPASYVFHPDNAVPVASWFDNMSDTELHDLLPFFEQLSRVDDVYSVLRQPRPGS
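Material: truncated SCP-1 phosphatase (76-261aa) / Buffer or medium: 50 mM Tris acetate pH 5.5, 0.005% Tween-20, 10 mM MgCl2 / Compound dosing: one concentration, 20 µM, with 1.0% DMSO / Incubation: 45 min room-temperature reaction, 5 min colour, 30 min stabiliser / Detection: colorimetric free-phosphate detection, absorbance 630 nm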
DNMT1 block: DNMT1 (human) enzyme inhibition; P26358; DNMT1 molecular beacon, Hinp1I cleavage, fluorescence; inhibition (reported as % activation of signal), % at 10 µM; 360,000 compounds, 0.83% hits; AID 588458; in the data active = inhibition above about 50%
LMPTP block: blocks human LMPTP phosphatase. P24666. recombinant LMPTP-A, OMFP fluorogenic substrate, fluorescence intensity. 360,000 compounds, 0.22% hits. inhibition, % at 20 µM;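 active = compounds that cut the enzyme signal by at least half of the control window in the single-dose screen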
Target sequence (P24666 whole entry, looked up): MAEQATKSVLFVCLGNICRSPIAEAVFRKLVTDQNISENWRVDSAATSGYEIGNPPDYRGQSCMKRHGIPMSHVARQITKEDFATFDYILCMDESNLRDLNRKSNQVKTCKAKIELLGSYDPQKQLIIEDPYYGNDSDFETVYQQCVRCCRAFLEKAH
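Assay system: LMPTP-A enzyme. Input: 0.625 nM LMPTP-A final. Probe or stimulus: 400 µM OMFP. Compound dosing: single 20 µM dose. Schedule: 50 min dark incubation at room temperature. Detection: fluorescence intensity of OMFP turnover product. Read-out: percent inhibition versus substrate-only and uninhibited controls. Benchmarks: no-enzyme low control, uninhibited high control.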
SUMO1 PPI mod: SUMO1-SIM interaction modulation. P63165. SUMO1 binding to a labelled peptide, TR-FRET, 1 h. inhibition, % at 20 µM. 360,000 compounds, 0.33% hits. AID 602429; in the data active = inhibition above about 37%
Target sequence (P63165 whole entry, looked up): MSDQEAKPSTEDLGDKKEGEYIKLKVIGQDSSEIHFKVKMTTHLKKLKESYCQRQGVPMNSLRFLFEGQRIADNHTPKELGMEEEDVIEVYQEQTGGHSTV
STEP inh: blocks human striatal-enriched tyrosine phosphatase; P54829; recombinant STEP, OMFP fluorogenic substrate, fluorescence; inhibition, % at 20 µM; 360,000 compounds, 0.25% hits;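 active = inhibition at 20 µM, scaled per plate between control wells, above about 37%, limit read from the data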
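System: STEP phosphatase, cell-free reaction; Buffer or medium: Bis-Tris pH 6.0 buffer with DTT, detergent; Incubation: 20 min at room temperature, dark; Measured by: fluorescence, 480/540 nm.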
SUMO HTRF inh: SUMOylation inhibition | P63279 | HTRF SUMOylation assay, SAE1/SAE2 + UBC9, in vitro | inhibition, % at 35 µM | 290,000 compounds, 0.36% hits; in the data active = inhibition above about 50%, passing the limit was not always enough
Target sequence (P63279 whole entry, looked up): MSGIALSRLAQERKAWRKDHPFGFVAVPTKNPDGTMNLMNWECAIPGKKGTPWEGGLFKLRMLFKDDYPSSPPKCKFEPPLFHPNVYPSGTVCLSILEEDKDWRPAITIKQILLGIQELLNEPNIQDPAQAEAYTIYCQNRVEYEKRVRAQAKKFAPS
Scp1 confirm: Scp-1 (human) inhibition, single-dose confirmed; shares compounds with Scp1 inh; recombinant SCP-1 catalytic domain, phosphate release, malachite green absorbance; inhibition, % at 20 µM; 2,500 compounds, 61% hits
Scp-1 MG ctr: counter-screen for Scp-1 inhibitors: colorimetric interference | Colorimetric interference counterscreen, malachite green absorbance 630 nm | AID 540313 | apparent inhibition (interference), % at 20 µM | 2,500 tested, under 10 active | shares compounds with Scp1 inh;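 note: compounds added after enzyme reaction finished so only phosphate colour detection is probed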
Scp-1 Tm shift: validation of human Scp-1 inhibitors by thermal shift binding; shares compounds with Scp1 inh; Recombinant SCP1, Sypro Orange thermal shift Tm; thermal shift relative to vanadate control, % at 40 µM; 1,500 compounds, 25% hits;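 active = substances whose mean melting-temperature shift, as a percentage of the reference inhibitor's shift, reaches about 5.3%, limit read from the data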
Large screens that a line does not name were inactive (follow-up assays come after a bar, where shown). In the library only some 1.9% were active in any assay of this set; here they are far more common.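 Rule for the calls, unless noted: active = inhibition of at least 30% at 20 µM; inactive = the rest.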

COc1ccc2c(c1)c[n+](C)c1c3cc(OC)c(OC)cc3ccc21	none (no result: Scp1 inh, DNMT1 block, STEP inh, SUMO HTRF inh)
CCCCn1c(N)c(N(CCOC)C(=O)c2cc(-c3ccco3)nc3ccccc23)c(=O)[nH]c1=O	Scp1 inh 58.2 (no result: SUMO HTRF inh) | Scp1 confirm 67.0 | Scp-1 MG ctr inactive | Scp-1 Tm shift inactive
Cc1ccc(NC(=O)c2cc(-c3ccc(C)c(C)c3O)n[nH]2)cc1C	Scp1 inh 98.5 | Scp1 confirm 66.9 | Scp-1 MG ctr inactive | Scp-1 Tm shift 7.5
CN(C)c1ccc(CNS(=O)(=O)c2csc(C(N)=O)c2)cc1	none | Scp1 confirm inactive | Scp-1 MG ctr inactive
N#C/C(=C\c1ccc[nH]1)C(=O)Nc1ccccc1[N+](=O)[O-]	Scp1 inh 55 | Scp1 confirm 64 | Scp-1 MG ctr inactive | Scp-1 Tm shift 5.3
CC(C)(O)CCCC(C)(O)c1ccc(C(=O)O)cc1O (stereo not drawn)	Scp1 inh 60.9 | Scp1 confirm 51.9 | Scp-1 MG ctr inactive | Scp-1 Tm shift 6.1
CC(OC(=O)CNC(=O)c1ccccc1F)C(=O)Nc1nc(-c2ccccc2)cs1 (stereo not drawn)	none
CCn1c(NC)cc(=O)n(C)c1=O	Scp1 inh 78.6 | Scp1 confirm inactive | Scp-1 MG ctr inactive
CC(C)NC(=O)N(C)C[C@H]1Oc2ccc(NS(=O)(=O)c3cccs3)cc2C(=O)N([C@H](C)CO)C[C@@H]1C	none (no result: SUMO HTRF inh)
Cc1ccc(N2C(=O)c3ccc(C(=O)O)cc3C2=O)cc1C	none
CC(=O)C1=C(O)C(=O)N(c2ccc(Br)cc2)C1c1ccccc1[N+](=O)[O-] (stereo not drawn)	none
CC(C)(C)c1ccc2c(c1)OC(C(=O)N/N=C/c1ccc([N+](=O)[O-])o1)CO2 (stereo not drawn)	Scp1 inh 108 | Scp1 confirm 64 | Scp-1 MG ctr inactive | Scp-1 Tm shift inactive
Cn1c(=O)cc(OCC(=O)NCCC2=CCCCC2)c2ccccc21	none | Scp1 confirm inactive | Scp-1 MG ctr inactive
Clc1nc(Cl)nc(-c2cn(-c3ccccc3)c3ccccc23)n1	Scp1 inh 90.9 (no result: DNMT1 block, LMPTP block, SUMO1 PPI mod, STEP inh) | Scp1 confirm 71.5 | Scp-1 MG ctr inactive | Scp-1 Tm shift inactive
CN(C)S(=O)(=O)N(Cc1ccc(Br)cc1)c1ccccc1	none
Cn1cc(-c2ccccc2C(=O)O)c(=O)c2cc(Cl)ccc21	none
O=C(COC(=O)/C=C/c1ccco1)NCCN1C(=O)CSC1=O	Scp1 inh 65 (no result: SUMO HTRF inh) | Scp1 confirm inactive | Scp-1 MG ctr inactive
COC(=O)c1ccc(NC(=O)Cn2c(-c3nonc3N)nc3ccccc32)cc1	none
COc1cc([C@@H]2OC[C@@H]3[C@H]2CO[C@@H]3c2ccc3c(c2)OCO3)ccc1O	none (no result: SUMO HTRF inh)
CC(=O)OCC1=C(C(=O)OC(C)(C)C)N2C(=O)[C@@H](NC(=O)Cc3ccccc3)[C@H]2SC1	Scp1 inh 91.2 (no result: SUMO HTRF inh) | Scp1 confirm 70.0 | Scp-1 MG ctr inactive | Scp-1 Tm shift 8.8
O=C(NCc1cccc(F)c1)C1CCC(=O)N(CCc2cccc(F)c2)C1 (stereo not drawn)	none
COc1ccc(NC(=O)C2(C)CCN2Cc2ccc3ccccc3c2)cc1OC (stereo not drawn)	none (no result: Scp1 inh, SUMO HTRF inh)
Cc1sc2cc3c(c(C(=O)c4ccccc4)[n+]2c1C)-c1cccc2cccc-3c12	none (no result: DNMT1 block, LMPTP block, SUMO1 PPI mod, STEP inh)
C[C@@H]1CN([C@H](C)CO)C(=O)c2cc(NS(=O)(=O)c3cn(C)cn3)ccc2O[C@H]1CN(C)C(=O)Nc1ccccc1	Scp1 inh 82 (no result: SUMO HTRF inh) | Scp1 confirm inactive | Scp-1 MG ctr inactive
O=C(Cc1cccc(C(F)(F)F)c1)Nc1cc(S(=O)(=O)N2CCOCC2)ccc1N1CCCC1	none (no result: SUMO HTRF inh)
COC(=O)[C@H](CC(C)C)N1Cc2cc(OC)cc(OC)c2-c2ccccc2S1(=O)=O	Scp1 inh 98.2 (no result: SUMO HTRF inh) | Scp1 confirm 50.1 | Scp-1 MG ctr inactive | Scp-1 Tm shift inactive
O/N=C1\CCC\C1=C/c1ccco1	none
Cc1c(O)cc2c(c1O)C(=O)CC(c1ccc(O)cc1)O2 (stereo not drawn)	Scp1 inh 58 | Scp1 confirm 45 | Scp-1 MG ctr inactive | Scp-1 Tm shift 6.2
O=C1Nc2ccccc2/C1=N/N=C/c1ccc(-c2ccc([N+](=O)[O-])cc2)o1	Scp1 inh 75 | Scp1 confirm 36 | Scp-1 MG ctr inactive | Scp-1 Tm shift 5.6
Cc1cc2nc(-c3cccnc3SCC(=O)NCc3ccco3)[nH]c2cc1C	none (no result: SUMO HTRF inh)
COc1ccc(NC(=O)c2nnn(CC(=O)Nc3ccc4c(c3)OCO4)c2N)c(OC)c1	none
Cn1nc(C(C)(C)C)cc1C(=O)N1CCCCC1c1cc(C(=O)Nc2ccc3c(c2)OCO3)no1 (stereo not drawn)	none (no result: Scp1 inh, SUMO HTRF inh)
C=CCn1c(COc2cc(C)ccc2C(C)C)nnc1SCC(=O)c1c(N)n(C)c(=O)n(C)c1=O	Scp1 inh 52 | Scp1 confirm inactive | Scp-1 MG ctr inactive
CCn1c(SCC(=O)Nc2ccc(C)cc2)nnc1-c1ccccn1	none
O=C(O)c1cccc(NC(=O)c2ccc(COc3ccc(Cl)cc3)cc2)c1	none
COc1ccc(C(=O)C(=O)N2CCC(Cc3ccccc3)CC2)cc1OC	none (no result: Scp1 inh, DNMT1 block, STEP inh, SUMO HTRF inh)
C[n+]1ccc(C(=O)N/N=C/c2ccco2)cc1	Scp1 inh 60 | Scp1 confirm inactive | Scp-1 MG ctr inactive
COc1cc(C(=O)NCc2nnc(SCC(=O)NC3CCCC3)o2)cc(OC)c1OC	none
COc1cc(/C=C2\C(=N)N3N=C(S(C)(=O)=O)SC3=NC2=O)ccc1OCCOc1ccccc1C	Scp1 inh 51.0 | Scp1 confirm 57.4 | Scp-1 MG ctr inactive | Scp-1 Tm shift 12.4
CC(=O)Nc1ccc(NC(=O)C(OC(=O)c2ccccc2)C(OC(=O)c2ccccc2)C(=O)O)cc1 (stereo not drawn)	none
O=C(CSc1ncnc2sc3c(c12)CCCCC3)NCc1ccco1	none
CCn1c(=O)c(NC(=O)c2ccccc2)c2n(c1=S)CCCCC2	Scp1 inh 61 | Scp1 confirm 40 | Scp-1 MG ctr inactive | Scp-1 Tm shift inactive
CCC1(CC)NC(=O)N(CC(=O)OCC(=O)Nc2ccccc2OC(F)F)C1=O	none (no result: SUMO HTRF inh) | Scp1 confirm inactive | Scp-1 MG ctr inactive
COc1ccc(CC(=O)N[C@@H]2c3cc(OC)c(OC)cc3C[C@H]2O)cc1	none (no result: SUMO HTRF inh)
Cc1ccccc1NC(=O)C(=O)NNC(=O)COc1ccc2ccccc2c1	Scp1 inh 52 | Scp1 confirm 69 | Scp-1 MG ctr inactive | Scp-1 Tm shift inactive
O=C1NC2c3c(Cl)sc(Cl)c3C(=O)C2O1 (stereo not drawn)	Scp1 inh 78.9, DNMT1 block 91.1 (no result: SUMO HTRF inh) | Scp1 confirm 71.2 | Scp-1 MG ctr inactive | Scp-1 Tm shift 18.1
Nc1nc(-c2ccco2)cs1	none
